Bioassay records: PubChem BioAssay, SRMLSC
Yeast lifespan up = yeast lifespan extension. S. cerevisiae growth with nicotinamide, OD615; deaD strain in restrictive glucose medium. inhibition of the nicotinamide effect, % at 10 µM. 0.68% of 130,000 active. AID 775;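 active = inhibition above a set limit, placed 3 SD over the median of all compounds, cut at about 26% in these data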;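 note: 0% = nicotinamide-treated wells and 100% = cells grown without nicotinamide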
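System: Modified budding yeast, DeaD strain | Buffer or medium: Restrictive glucose medium | Also added: 1.5 mM nicotinamide | Doses: 10 µM single point, 0.25% DMSO | Schedule: 48 h compound exposure at 30 °C, humidified | Detection: Absorbance at 615 nm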
Yeast growth inh = yeast BB579 growth reduction in restrictive medium; inhibition, % at 10 µM; S. cerevisiae BB579 growth, OD615, 48 h; 0.51% of 140,000 active; AID 804;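 active = inhibition above a set limit, 3 SD over the mean compound inhibition, cut at about 44% in these data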
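System: DeaD yeast strain BB579; buffer or medium: CSMM-D dextrose restrictive medium; technique: OD at 615 nm; schedule: 4 h cell preincubation, 48 h compound exposure, 30 °C humidified; doses: single 10 µM dose; controls: amphotericin B 10 µg/mL, positive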
PostGolgi ctrl = inhibits growth of the yeast control strain; 5% of 98,000 active; inhibition, % at 10 µM; efflux-deficient yeast background strain, growth absorbance A615, 16 h; AID 738
PostGolgi yeast = growth inhibition of a yeast mutant, post-Golgi transport screen; post-Golgi transport phenotypic cell assay; inhibition, % at 10 µM; 0.9% of 98,000 active; AID 739;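 note: yeast cells grown in 1536-well plates; yeast grown about 18 h at 30C before absorbance read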
* = called active by the depositor. The full list was thinned out, with hits kept by preference. Cut-off read from the data, not from the text of the source, unless noted: active = inhibition above about 30%; inactive = the rest.

How did O=C(Nc1ccccc1F)c1ccc2nc(N3C(=O)CCC3=O)sc2c1 do in these assays?
Yeast lifespan up: -14.6; Yeast growth inh: -45.3; PostGolgi ctrl: 44.0*; PostGolgi yeast: 0.3

Results for CC(C(=O)Nc1cccc([N+](=O)[O-])c1)n1nnc2ccccc21 (configuration not stated) ?
Yeast lifespan up: -19.2; Yeast growth inh: -24.6; PostGolgi ctrl: 2.2; PostGolgi yeast: -0.8

Results for COc1cccc(Nc2ncnc3ccccc23)c1 ?
Yeast lifespan up: -12.4; Yeast growth inh: 4.6; PostGolgi ctrl: 0.6; PostGolgi yeast: 10.1

Results for Cc1cc(C)nc(NC(=O)CSc2nc3ccccc3s2)n1 ?
Yeast lifespan up: -7.8; Yeast growth inh: -26.9; PostGolgi ctrl: 2.7; PostGolgi yeast: -6.0

Results for COc1ccc(CCC(=O)NC2=NCCS2)cc1OC ?
Yeast growth inh: -32.8

How did C=CCn1c(=O)[nH]c2cc(C(=O)N3CCN(c4ccc(C(C)=O)cc4)CC3)ccc2c1=O do in these assays?
Yeast lifespan up: 55.3*; Yeast growth inh: -45.8; PostGolgi ctrl: 10.0; PostGolgi yeast: -5.6

How did CCCc1cc(NCCCCO)n2c(nc3ccccc32)c1C#N do in these assays?
Yeast lifespan up: -17.0; Yeast growth inh: 14.3; PostGolgi ctrl: 2.3; PostGolgi yeast: 34.9*

Results for O=C(O)CCn1cc(/C=C/C(=O)c2ccc(Cl)cc2)c(-c2ccc(Br)cc2)n1 ?
Yeast lifespan up: -9.6; Yeast growth inh: 52.3*

Results for O=C1/C(=C/c2cccnc2)CCC/C1=C\c1cccnc1 ?
Yeast lifespan up: 74.0*; Yeast growth inh: 1.6

What do the screens show for `CC1Cc2nc(SCC(=O)Nc3ccc4c(c3)OCO4)n(CCc3ccccc3)c(=O)c2S1` (configuration not stated)?
Yeast lifespan up: -7.5; Yeast growth inh: 10.7; PostGolgi ctrl: 0.6; PostGolgi yeast: 5.7

What do the screens show for `[N-]=[N+]=CC(=O)C(Cc1ccccc1)N1C(=O)c2ccccc2C1=O` (configuration not stated)?
Yeast lifespan up: 33.6*; Yeast growth inh: -11.9; PostGolgi ctrl: 7.0; PostGolgi yeast: -2.2

What do the screens show for `O=C1c2cc(N3CCCC3)c([N+](=O)[O-])cc2C(=O)N1c1ccccc1`?
Yeast lifespan up: -0.5; Yeast growth inh: -31.8

How did Cn1c2c(c(=O)n(C)c1=O)C(C(F)(F)F)(C(F)(F)F)N=C(c1ccc(Cl)cc1)N2 do in these assays?
Yeast lifespan up: -19.3; Yeast growth inh: -8.4; PostGolgi ctrl: 68.5*; PostGolgi yeast: 46.9*

Results for Clc1ccc(N/N=C/c2cccnc2)cc1 ?
Yeast lifespan up: -6.8; Yeast growth inh: 65.6*

What do the screens show for `CCCCS(=O)CC(COCc1ccccc1)OC(=O)CSc1nc(C)cc(C)n1` (configuration not stated)?
Yeast lifespan up: -17.1; Yeast growth inh: -42.1; PostGolgi ctrl: 19.5; PostGolgi yeast: 15.4

Results for Cc1ccc(-c2nnc(CSc3nnc(COc4ccccc4)n3-c3ccc(C)cc3)o2)cc1 ?
Yeast lifespan up: 11.7; Yeast growth inh: -43.0; PostGolgi ctrl: 33.7*; PostGolgi yeast: 6.1

What do the screens show for `CC(=O)OC1COC(n2ccc3cc([N+](=O)[O-])ccc32)C(OC(C)=O)C1OC(C)=O` (configuration not stated)?
Yeast growth inh: -22.3

How did O=C1CC(N2CCN(Cc3ccc4c(c3)OCO4)CC2)C(=O)N1c1ccccc1 (configuration not stated) do in these assays?
Yeast lifespan up: -2.4; Yeast growth inh: -70.8; PostGolgi ctrl: 40.0*; PostGolgi yeast: -0.5

How did CC1CCN(C(=O)c2cc(F)c(F)cc2Cl)CC1 do in these assays?
Yeast growth inh: -51.1

Results for COCC(=O)Nc1cccc2ccccc12 ?
Yeast lifespan up: -12.7; Yeast growth inh: -33.1; PostGolgi ctrl: 6.0; PostGolgi yeast: 3.9

What do the screens show for `CCOC(=O)c1c(C=O)c(C)n(Cc2ccccc2)c1C`?
Yeast lifespan up: -14.8; Yeast growth inh: -22.0; PostGolgi ctrl: 10.5; PostGolgi yeast: 0.2

What do the screens show for `COC(=O)c1sccc1NC(=O)Nc1cccc(Cl)c1Cl`?
Yeast lifespan up: -3.3; Yeast growth inh: -35.0; PostGolgi ctrl: 33.6*; PostGolgi yeast: -2.9
